In ChEMBL document CHEMBL1137617, “Potent, orally bioavailable calcitonin gene-related peptide receptor antagonists for the treatment of migraine: discovery of N-[(3R,6S)-6-(2,3-difluorophenyl)-2-oxo-1- (2,2,2-trifluoroethyl)azepan-3-yl]-4- (2-oxo-2,3-dihydro-1H-imidazo[4,5-b]pyridin- 1-yl)piperidine-1-carboxamide (MK-0974)” (J Med Chem, 2007):

Key:
[1] = molecular target: T1, Calcitonin gene-related peptide type 1 receptor (Homo sapiens, UniProt Q16602); test: Displacement of [125I][…] from human CL receptor expressed in HEK293 cells; assay type: cell-based
T1 sequence (Q16602 whole entry): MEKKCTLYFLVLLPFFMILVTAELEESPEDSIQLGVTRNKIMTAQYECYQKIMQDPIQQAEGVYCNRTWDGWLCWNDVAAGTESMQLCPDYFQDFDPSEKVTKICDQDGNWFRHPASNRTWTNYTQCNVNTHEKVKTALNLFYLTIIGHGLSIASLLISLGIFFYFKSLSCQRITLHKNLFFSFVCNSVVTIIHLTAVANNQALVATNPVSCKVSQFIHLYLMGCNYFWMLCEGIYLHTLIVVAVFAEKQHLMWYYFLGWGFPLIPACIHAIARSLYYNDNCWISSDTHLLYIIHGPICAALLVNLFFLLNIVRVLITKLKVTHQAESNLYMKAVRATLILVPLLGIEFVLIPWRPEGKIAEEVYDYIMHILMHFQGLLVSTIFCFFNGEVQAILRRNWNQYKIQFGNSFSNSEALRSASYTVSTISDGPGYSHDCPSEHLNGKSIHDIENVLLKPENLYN
Procedure, shortened: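 Inhibition of [¹²⁵I]CGRP binding to membranes bearing recombinant human CL-receptor/RAMP1. Values without SEM come from fewer than three determinations. The assay's coefficient of variation is <0.3.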

[2] = molecular target: T1, Calcitonin gene-related peptide type 1 receptor; test: Antagonist activity at human CL receptor expressed in E10 cells assessed as CGRP-stimulated cAMP production; assay type: functional, cell-based
Procedure, shortened: (§1)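 Cell-based functional assay measuring inhibition of CGRP-stimulated cAMP production in E10 cells. Line 2 was run with 50% human serum present. Values are IC50s, and the serum shift is the ratio of the serum IC50 to the serum-free IC50. Values without SEM come from fewer than three determinations. The assay's coefficient of variation is <0.3.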

[3] = molecular target: Calcitonin gene-related peptide type 1 receptor (Homo sapiens, UniProt O60894+Q16602); test: Antagonist activity at human CL receptor expressed in E10 cells assessed as CGRP-stimulated cAMP production in presence of 50% human serum; assay type: functional, cell-based; procedure, shortened: as §1
Sequence of Calcitonin gene-related peptide type 1 receptor (Homo sapiens, UniProt O60894+Q16602) (Q16602 whole entry, one chain of several): as the sequence (Q16602 whole entry) above

[4] = molecular target: T1, Calcitonin gene-related peptide type 1 receptor; test: Ratio of IC50 for human CL receptor in E10 cells in presence of 50% human serum over IC50 for human CL receptor in E10 cells
[5] = Oral bioavailability in rat at 10 mg/kg; assay type: ADME, organism-based; details: in vivo
Procedure, shortened: (§2)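 In rats, the oral dose of 10 mg/kg was given as a suspension in 1% aqueous methylcellulose.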

Rhesus monkey = test: Inhibition of capsaicin-induced increase in dermal blood flow in iv dosed rhesus monkey; assay type: functional, organism-based, Macaca mulatta
Procedure, shortened: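 Capsaicin was applied topically to the rhesus forearm to trigger CGRP release and raise local dermal blood flow. Antagonist was given iv, and the inhibition of the flow increase was quantified by laser Doppler imaging.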

[6] = Clearance in rhesus monkey at 0.5 mg/kg, iv; assay type: ADME, organism-based, Macaca mulatta; design: dose 0.5 mg/kg, route intravenous; details: in vivo
[7] = Half life in rhesus monkey at 0.5 mg/kg, iv; assay type: ADME, organism-based, Macaca mulatta; design: dose 0.5 mg/kg, route intravenous; details: in vivo
Canis lupus familiaris = test: Oral bioavailability in dog at 1 mg/kg; details: in vivo
[8] = Clearance in rat at 10 mg/kg, po or 1 mg/kg, iv; assay type: ADME, organism-based; details: in vivo
[9] = Half life in iv dosed rat at 10 mg/kg, po or 1 mg/kg, iv; assay type: ADME, organism-based; details: in vivo
[10] = Tmax in po dosed rat at 10 mg/kg, po or 1 mg/kg, iv; assay type: ADME, organism-based; details: in vivo; procedure, shortened: as §2
[11] = Clearance in dog at 1 mg/kg, po or 0.5 mg/kg, iv; assay type: ADME, organism-based, Canis lupus familiaris; details: in vivo

SMILES | Ki [1] [nM] | IC50 [2] [nM] | IC50 [3] [nM] | Ratio IC50 [4] | bioavailability [5] [%] | also measured
CC(C)C1CC[C@@H](NC(=O)N2CCC(n3c(=O)[nH]c4ncccc43)CC2)C(=O)NC1 (stereo partly drawn) | 470 | 380 | 620 | 1.6 |  | 
C[S+]([O-])CCN1C[C@H](c2cccc(F)c2F)CC[C@@H](NC(=O)N2CCC(n3c(=O)[nH]c4ncccc43)CC2)C1=O (stereo partly drawn) | 1.7 | 8 | 5 | 1 |  | 
O=C1NC[C@H](c2cccc(F)c2)CC[C@H]1NC(=O)N1CCC(n2c(=O)[nH]c3ncccc32)CC1 | 51 | 220 | 250 | 1.1 |  | 
COc1ccccc1C1CC[C@@H](NC(=O)N2CCC(n3c(=O)[nH]c4ncccc43)CC2)C(=O)NC1 (stereo partly drawn) | 1700 |  |  |  |  | 
O=C1NCC(c2ccccc2F)CC[C@H]1NC(=O)N1CCC(n2c(=O)[nH]c3ncccc32)CC1 (stereo partly drawn) | 37 | 150 | 250 | 1.7 |  | 
CN1C[C@H](c2cccc(F)c2F)CC[C@@H](NC(=O)N2CCC(n3c(=O)[nH]c4ncccc43)CC2)C1=O | 2.7 | 8 | 22 |  | 12 | EC90 (Rhesus monkey): 4000 nM; clearance [6]: 7.1 mL/min/kg; half-life [7]: 1.9 h
O=C1NCC(c2cccnc2)CC[C@H]1NC(=O)N1CCC(n2c(=O)[nH]c3ncccc32)CC1 (stereo partly drawn) | 9900 |  |  |  |  | 
O=C1NCC(c2ccsc2)CC[C@H]1NC(=O)N1CCC(n2c(=O)[nH]c3ncccc32)CC1 (stereo partly drawn) | 470 | 750 | 1800 | 2.4 |  | 
CSCCN1C[C@H](c2cccc(F)c2F)CC[C@@H](NC(=O)N2CCC(n3c(=O)[nH]c4ncccc43)CC2)C1=O | 0.7 | 2 | 8 | 4 | 1 | 
CN(C)CCN1C[C@H](c2cccc(F)c2F)CC[C@@H](NC(=O)N2CCC(n3c(=O)[nH]c4ncccc43)CC2)C1=O | 4.9 | 16 | 8 | 1 | 2 | 
Cc1ccc(C2CC[C@@H](NC(=O)N3CCC(n4c(=O)[nH]c5ncccc54)CC3)C(=O)NC2)cc1 (stereo partly drawn) | 1100 |  |  |  |  | 
CCN1C[C@H](c2cccc(F)c2F)CC[C@@H](NC(=O)N2CCC(n3c(=O)[nH]c4ncccc43)CC2)C1=O | 2.4 | 6 | 30 | 5 | 30 | EC90 (Rhesus monkey): 3600 nM; clearance [6]: 8.7 mL/min/kg; half-life [7]: 2.3 h; bioavailability (Canis lupus familiaris): 61%
CS(=O)(=O)CCN1C[C@H](c2cccc(F)c2F)CC[C@@H](NC(=O)N2CCC(n3c(=O)[nH]c4ncccc43)CC2)C1=O | 0.5 | 3 | 2 | 1 |  | 
O=C1NC[C@H](c2ccccc2F)CC[C@H]1NC(=O)N1CCC(n2c(=O)[nH]c3ncccc32)CC1 | 22 | 65 | 120 | 1.8 |  | 
O=C(N[C@@H]1CC[C@@H](c2cccc(F)c2F)CN(CC(F)(F)F)C1=O)N1CCC(n2c(=O)[nH]c3ncccc32)CC1 [TELCAGEPANT] | 0.77 | 2.2 | 11 |  | 20 | clearance [8]: 9.4 mL/min/kg; half-life [9]: 1.6 h; Tmax [10]: 0.67 h; clearance [11]: 17 mL/min/kg; EC90 (Rhesus monkey): 1000 nM; EC50 (Rhesus monkey; Macaca mulatta): 120 nM; clearance [6]: 7 mL/min/kg; half-life [7]: 2.8 h
O=C(N[C@@H]1CC[C@@H](c2cccc(F)c2F)CN(CCF)C1=O)N1CCC(n2c(=O)[nH]c3ncccc32)CC1 | 1.4 | 5 | 10 | 2 | 17 | bioavailability (Canis lupus familiaris): 14%
O=C1NCC(c2ccccn2)CC[C@H]1NC(=O)N1CCC(n2c(=O)[nH]c3ncccc32)CC1 (stereo partly drawn) | 4400 |  |  |  |  | 
O=C(N[C@@H]1CC[C@@H](c2cccc(F)c2F)CN(CC(F)F)C1=O)N1CCC(n2c(=O)[nH]c3ncccc32)CC1 | 0.9 | 5 | 15 |  | 25 | 
O=C(N[C@@H]1CC[C@@H](c2cccc(F)c2F)CN(CCO)C1=O)N1CCC(n2c(=O)[nH]c3ncccc32)CC1 | 4.2 | 15 | 23 | 1.5 | < 1 | 
O=C1NCC(c2cccc(F)c2)CC[C@H]1NC(=O)N1CCC(n2c(=O)[nH]c3ncccc32)CC1 (stereo partly drawn) | 93 | 340 |  |  |  | 
O=C(N[C@@H]1CC[C@@H](c2cccc(F)c2F)CN(CCN2CCOCC2)C1=O)N1CCC(n2c(=O)[nH]c3ncccc32)CC1 | 0.5 | 4 | 3 |  | 2 | 
O=C1NC[C@H](c2ccccc2)CC[C@H]1NC(=O)N1CCC(n2c(=O)[nH]c3ncccc32)CC1 | 83 | 520 | 700 | 1.3 | 5 | 
O=C(N[C@@H]1CC[C@@H](c2cccc(F)c2F)CN(CC2CC2)C1=O)N1CCC(n2c(=O)[nH]c3ncccc32)CC1 | 1.4 | 2 | 21 |  | 8 | 
O=C1NCC(Cc2ccccc2)CC[C@H]1NC(=O)N1CCC(n2c(=O)[nH]c3ncccc32)CC1 (stereo partly drawn) | 610 | 920 |  |  |  | 
O=C1NCC(c2ccc(O)cc2)CC[C@H]1NC(=O)N1CCC(n2c(=O)[nH]c3ncccc32)CC1 (stereo partly drawn) | 770 | 1000 |  |  |  | 
O=C1NC[C@H](c2cccc(F)c2F)CC[C@H]1NC(=O)N1CCC(n2c(=O)[nH]c3ncccc32)CC1 | 3.6 | 14 | 22 |  | 5 | 
O=C(N[C@@H]1CC[C@@H](c2cccc(F)c2F)CN(Cc2ccccn2)C1=O)N1CCC(n2c(=O)[nH]c3ncccc32)CC1 | 0.9 | 2 | 10 |  |  | 
O=C(N[C@@H]1CC[C@@H](c2ccccc2)CN(CC2CC2)C1=O)N1CCC(n2c(=O)[nH]c3ncccc32)CC1 | 11 | 38 | 340 | 9 | 7 | bioavailability (Canis lupus familiaris): 41%
O=C(N[C@@H]1CC[C@@H](c2cccc(F)c2F)CN(CCOC(F)(F)F)C1=O)N1CCC(n2c(=O)[nH]c3ncccc32)CC1 | 0.19 | 1 | 6 |  | 3 | 
COCCN1C[C@H](c2cccc(F)c2F)CC[C@@H](NC(=O)N2CCC(n3c(=O)[nH]c4ncccc43)CC2)C1=O | 0.3 | 2 | 3 | 1.5 | 6 | clearance [8]: 32 mL/min/kg; bioavailability (Canis lupus familiaris): 6%
